Source: ChEMBL document CHEMBL1134596, “Synthesis and conformational analysis of fusidic acid side chain derivatives in relation to antibacterial activity” (2001)
≈ marks a conversion by molar mass, not a printed value.

Legend:
Assay type in all cases: functional
[1] = test system: Bacillus cereus; assay: Minimum inhibitory concentration against Bacillus cereus ATCC 10876
In short: (§1)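 Agar cup diffusion assay. Colonies from a fresh overnight culture were suspended in saline to 0.5 McFarland (10^8 CFU/mL). Mueller Hinton agar at 48 °C was seeded at 10^6 CFU/mL and poured, and holes were cut in it. Each hole received sample from a six-step dilution series between 0.25 and 125 µg/mL. After incubation, inhibition zone diameters were measured with an electronic caliper to estimate the MIC.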

[2] = test system: Candida albicans; assay: Minimum inhibitory concentration against Candida albicans ATCC 10231
[3] = test system: Clostridium perfringens; assay: Minimum inhibitory concentration against Clostridium perfringens KT 13
In short: (§2)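 MIC by agar cup diffusion. Colonies from fresh overnight culture were suspended in saline to 0.5 McFarland (10^8 CFU/mL), and molten Mueller Hinton agar at 48 °C was seeded at 10^6 CFU/mL and poured. Wells each received 200 µL of one of six dilutions spanning 0.25–125 µg/mL. After incubation, inhibition zone diameters were measured by caliper. Strains came from ATCC or in-house clinical isolates.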

[4] = test system: Corynebacterium xerosis; assay: Minimum inhibitory concentration against Corynebacterium xerosis NCTC 9755; in short: as §1
[5] = test system: Escherichia coli; assay: Minimum inhibitory concentration against Escherichia coli HA 44; in short: as §1
[6] = test system: Micrococcus luteus; assay: Minimum inhibitory concentration against Micrococcus luteus ATCC 9341; in short: as §1
[7] = test system: Cutibacterium acnes; assay: Minimum inhibitory concentration against Propionibacterium acnes NCTC 737; in short: as §1
[8] = test system: Staphylococcus aureus; assay: Minimum inhibitory concentration against Staphylococcus aureus ATCC 6538P; in short: as §1
[9] = test system: Staphylococcus aureus; assay: Minimum inhibitory concentration against meticilline resistant Staphylococcus aureus CJ 232; in short: as §2
[10] = test system: Staphylococcus aureus; assay: Minimum inhibitory concentration against meticilline and fus resistant Staphylococcus aureus CJ 234; in short: as §2
[11] = test system: Staphylococcus aureus; assay: Minimum inhibitory concentration against meticilline and rifampicin resistant Staphylococcus aureus CJ 234; in short: as §2
[12] = Minimum inhibitory concentration against Saccharomyces cerevisiae ZZ 7
[13] = test system: Streptococcus salivarius; assay: Minimum inhibitory concentration against Streptococcus salivarius EG 7 (gr.A)
In short: (§3)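 Streptococcal MICs were estimated by agar cup diffusion in Mueller Hinton agar supplemented with 5% sheep blood. The agar was seeded at 48 °C with 10^6 CFU/mL from a saline suspension at 0.5 McFarland. Cut holes were filled from six dilutions spanning 0.25–125 µg/mL. After incubation, growth-inhibition zone diameters were read with an electronic caliper.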

[14] = test system: Streptococcus thermophilus; assay: Minimum inhibitory concentration against Streptococcus thermophilus EG 5; in short: as §3
[15] = test system: Streptococcus equi subsp. zooepidemicus; assay: Minimum inhibitory concentration against Streptococcus zooepidermidis ED (gr.C); in short: as §3
[16] = test system: Enterococcus faecium; assay: Minimum inhibitory concentration against Streptococcus faecium EI 119; in short: as §3
[17] = test system: Staphylococcus epidermidis; assay: Minimum inhibitory concentration against Staphylococcus epidermidis ATCC 12228; in short: as §1
[18] = test system: Streptococcus pyogenes; assay: Minimum inhibitory concentration against Streptococcus pyogenes EC; in short: as §3
[19] = Minimum inhibitory concentration against Streptococcus. species EF 6; conditions: Bacteria; in short: as §3
[20] = test system: Staphylococcus aureus; assay: Minimum inhibitory concentration against Staphylococcus aureus ATCC 29213; in short: as §1
[21] = test system: Staphylococcus aureus; assay: Minimum inhibitory concentration against Staphylococcus aureus ATCC 2977; in short: as §2
[22] = test system: Aspergillus niger; assay: Minimum inhibitory concentration against Aspergillus niger ATCC 16404

Row | Structure (SMILES) | MIC [1] | MIC [2] | MIC [3] | MIC [4] | MIC [5] | MIC [6] | MIC [7] | MIC [8] | MIC [9] | MIC [10] | MIC [11] | MIC [12] | MIC [13] | MIC [14] | MIC [15] | MIC [16] | MIC [17] | MIC [18] | MIC [19] | MIC [20] | other results
1 | CC(=O)O[C@H]1C[C@@]2(C)C(CC(O)[C@H]3[C@@]4(C)CCC(O)C(C)C4CC[C@@]32C)C1[C@@H](CCC=C(C)C)C(=O)O (some centres not stated) | > 125 µg/mL | > 125 µg/mL | > 125 µg/mL | > 125 µg/mL | > 125 µg/mL | > 125 µg/mL | 4 µg/mL (≈ 7.71 µM) | > 125 µg/mL | > 125 µg/mL | > 125 µg/mL | > 125 µg/mL | > 125 µg/mL | > 125 µg/mL | > 125 µg/mL | > 125 µg/mL | > 125 µg/mL | > 125 µg/mL | > 125 µg/mL | > 125 µg/mL | > 125 µg/mL | MIC [21]: > 125 µg/mL
2 | CC(=O)O[C@H]1C[C@@]2(C)C(CC(O)[C@H]3[C@@]4(C)CCC(O)C(C)C4CC[C@]32C)C1[C@H](CCC=C(C)C)C(=O)O (some centres not stated) | 1 µg/mL (≈ 1.93 µM) | 64 µg/mL (≈ 123 µM) | 16 µg/mL (≈ 30.8 µM) | 0.03 µg/mL (≈ 0.0578 µM) | > 125 µg/mL | 1 µg/mL (≈ 1.93 µM) | 0.03 µg/mL (≈ 0.0578 µM) | 0.012 µg/mL (≈ 0.0231 µM) | 0.03 µg/mL (≈ 0.0578 µM) | > 125 µg/mL | 0.03 µg/mL (≈ 0.0578 µM) | 4 µg/mL (≈ 7.71 µM) | 4 µg/mL (≈ 7.71 µM) | 16 µg/mL (≈ 30.8 µM) | 16 µg/mL (≈ 30.8 µM) | 0.025 µg/mL (≈ 0.0482 µM) | 0.01 µg/mL (≈ 0.0193 µM) | 16 µg/mL (≈ 30.8 µM) | 4 µg/mL (≈ 7.71 µM) | 0.01 µg/mL (≈ 0.0193 µM) | MIC [22]: 64 µg/mL (≈ 123 µM); MIC [21]: 0.03 µg/mL (≈ 0.0578 µM)
3 | CC(=O)O[C@H]1C[C@@]2(C)[C@@H](CC(O)[C@H]3[C@@]4(C)CCC(O)C(C)[C@@H]4CC[C@]32C)/C1=C(\CCC=C(C)C)C(=O)O (some centres not stated) | 4 µg/mL (≈ 7.74 µM) | 16 µg/mL (≈ 31 µM) | 16 µg/mL (≈ 31 µM) | 0.01 µg/mL (≈ 0.0194 µM) | > 125 µg/mL | 1 µg/mL (≈ 1.94 µM) | 0.003 µg/mL (≈ 0.00581 µM) | 0.007 µg/mL (≈ 0.0135 µM) | 0.015 µg/mL (≈ 0.029 µM) | > 125 µg/mL | 0.006 µg/mL (≈ 0.0116 µM) | 4 µg/mL (≈ 7.74 µM) | 4 µg/mL (≈ 7.74 µM) | 4 µg/mL (≈ 7.74 µM) | 16 µg/mL (≈ 31 µM) | 0.01 µg/mL (≈ 0.0194 µM) | 0.0007 µg/mL (≈ 0.00135 µM) | 4 µg/mL (≈ 7.74 µM) | 4 µg/mL (≈ 7.74 µM) | 0.007 µg/mL (≈ 0.0135 µM) | MIC [22]: 16 µg/mL (≈ 31 µM); MIC [21]: 0.006 µg/mL (≈ 0.0116 µM)
4 | CC(=O)O[C@H]1C[C@@]2(C)C(CC(O)[C@H]3[C@@]4(C)CCC(O)C(C)C4CC[C@@]32C)[C@@H]1[C@H](CCCC(C)C)C(=O)O (some centres not stated) | > 125 µg/mL | > 125 µg/mL | > 125 µg/mL | 4 µg/mL (≈ 7.68 µM) | > 125 µg/mL | > 125 µg/mL | 4 µg/mL (≈ 7.68 µM) | 4 µg/mL (≈ 7.68 µM) | 4 µg/mL (≈ 7.68 µM) | > 125 µg/mL | 0.9 µg/mL (≈ 1.73 µM) | > 125 µg/mL | > 125 µg/mL | > 125 µg/mL | > 125 µg/mL | 16 µg/mL (≈ 30.7 µM) | 3.8 µg/mL (≈ 7.3 µM) | > 125 µg/mL | > 125 µg/mL | 2 µg/mL (≈ 3.84 µM) | MIC [22]: 16 µg/mL (≈ 30.7 µM); MIC [21]: 4 µg/mL (≈ 7.68 µM)
